Results as given in ChEMBL document CHEMBL1124144, “Electrophysiologic and antiarrhythmic activities of 4-amino-N-[2-(diethylamino)ethyl]-3,5-dimethylbenzamide, a sterically hindered procainamide analogue” (1988).

Key:
Canis familiaris [1] = species on record: Canis familiaris; assay: Resting potential at 3 x 10e-4 M in Canine Purkinje fibers; format: functional, Canis lupus familiaris, Purkinje fiber
Outline: (§1)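 Canine Purkinje fibres superfused with Tyrode's solution (K+ 4.0, Mg2+ 1.0, Ca2+ 4.0, HCO3- 18.0, glucose 5.5 mM), paced at 1000 ms cycle length with 0.5-ms pulses at 1.5× threshold. Transmembrane potentials were recorded with 3 M KCl microelectrodes. Drug was added to the superfusate at 3 × 10^-4 M final and read at stable effect (~30 min). Each cell served as its own control. Values are mean ± SEM, four or five experiments, five tissues per drug from different dogs. Compared by ANOVA/Fisher's LSD.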

Canis lupus familiaris [2] = species on record: Canis lupus familiaris; assay: (§2) Sodium channel inactivating potency at 3*10e-4 M; format: functional
Outline: (§3)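 Recovery from sodium-channel inactivation in paced canine Purkinje fibres: a premature S2 stimulus was given immediately after full repolarization. It was expressed as the ratio of premature to paced action potential rate of rise. Drug was present at 3 × 10^-4 M final, read after ~30 min. Each cell was its own control. Values are mean ± SEM, four or five experiments.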

Canis familiaris [3] = species on record: Canis familiaris; assay: Percent change of resting potential at 3 x 10e-4 M in Canine Purkinje fibers; format: functional, Canis lupus familiaris, Purkinje fiber; outline: as §1
Canis familiaris [4] = assay: Action potential duration when no compound was administered in Canine Purkinje fibers measured at 95% repolarization; format: functional, Canis lupus familiaris, Purkinje fiber; outline: as §1
Canis lupus familiaris [5] = species on record: Canis lupus familiaris; assay: as §2; format: functional; outline: as §3; remark: listed apart in the source
Canis familiaris [6] = assay: Percent change in maximal upstroke velocity when 3*10e-4 M compound was administered in Canine Purkinje fibers; format: functional; settings: Canis lupus familiaris; Purkinje fiber; outline: as §1
Canis familiaris [7] = species on record: Canis familiaris; assay: Percent change of action potential duration at 3 x 10e-4 M, measured at 70% repolarization; format: functional, Canis lupus familiaris; outline: as §1
Canis familiaris [8] = assay: Effective refractory period when no compound was administered in Canine Purkinje fibers; format: functional, Canis lupus familiaris, Purkinje fiber; outline: as §1
Canis familiaris [9] = assay: Effect on ouabain-induced arrhythmias in pentobarbital anesthetized dogs; format: functional, Canis lupus familiaris
Outline: (§4)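 Male beagles (12–15 kg) were given pentobarbital 35 mg/kg iv plus 5 mg/kg 15 min later. Ouabain went into the cephalic vein at 50 µg/kg, then 10 µg/kg every 15 min (extra 5 µg/kg if needed) until arrhythmia was sustained. After 30 min of arrhythmia, drug in water was infused iv at 200 µg/kg/min, raised to 500 µg/kg/min after 10 min, until conversion to sinus rhythm. n = 5.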

Canis familiaris [10] = assay: Maximal upstroke velocity when 3*10e-4 M compound was administered in Canine Purkinje fibers; format: functional; settings: Canis lupus familiaris; Purkinje fiber; outline: as §1
Canis familiaris [11] = assay: Amplitude when no compound was administered in Canine Purkinje fibers; format: functional, Canis lupus familiaris, Purkinje fiber; outline: as §1
Canis lupus familiaris [12] = species on record: Canis lupus familiaris; assay: Sodium channel inactivating potency in the absence of compound (control); format: functional; outline: as §3
Canis familiaris [13] = species on record: Canis familiaris; assay: Percent change of amplitude at 3 x 10e-4 M concentration in Canine Purkinje fibers; format: functional, Canis lupus familiaris, Purkinje fiber; outline: as §1
Canis familiaris [14] = species on record: Canis familiaris; assay: Percent change of action potential duration at 3 x 10e-4 M, measured at 95% repolarization in Canine Purkinje fibers; format: functional, Canis lupus familiaris, Purkinje fiber; outline: as §1
Canis familiaris [15] = assay: Effect on conversion dose required for arrhythmias in pentobarbital anesthetized dogs; format: functional, Canis lupus familiaris; outline: as §4
Canis familiaris [16] = species on record: Canis familiaris; assay: Percent change of effective refractory period at 3 x 10e-4 M, in Canine Purkinje fibers; format: functional, Canis lupus familiaris, Purkinje fiber; outline: as §1
Canis familiaris [17] = assay: Action potential duration when no compound was administered in Canine Purkinje fibers measured at 70% repolarization; format: functional, Canis lupus familiaris, Purkinje fiber; outline: as §1
Canis familiaris [18] = species on record: Canis familiaris; assay: Action potential duration at 3 x 10e-4 M measured at 95% repolarization in Canine Purkinje fibers; format: functional, Canis lupus familiaris, Purkinje fiber; outline: as §1
Canis familiaris [19] = species on record: Canis familiaris; assay: Action potential duration at 3 x 10e-4 M measured at 70% repolarization; format: functional, Canis lupus familiaris; outline: as §1
Canis familiaris [20] = assay: Resting potential when no compound was administered in Canine Purkinje fibers; format: functional, Canis lupus familiaris, Purkinje fiber; outline: as §1
Canis familiaris [21] = species on record: Canis familiaris; assay: Amplitude at 3 x 10e-4 M concentration in Canine Purkinje fibers; format: functional, Canis lupus familiaris, Purkinje fiber; outline: as §1
Canis familiaris [22] = species on record: Canis familiaris; assay: Effective refractory period at 3 x 10e-4 M in Canine Purkinje fibers; format: functional, Canis lupus familiaris, Purkinje fiber; outline: as §1
Canis familiaris [23] = assay: Maximal upstroke velocity when no compound was administered in Canine Purkinje fibers; format: functional; settings: Canis lupus familiaris; Purkinje fiber; outline: as §1
Rattus norvegicus [24] = assay: Plasma concentration in rat 30 minutes after administration at a dose of 25 mg/kg; format: functional, organism-based; parameters: dose 25 mg/kg
Outline: (§5)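 Fischer 344 rats were given 25 mg/kg in water iv via the jugular vein, three per group. Plasma was taken by cardiac puncture at set times. Parent drug and N-acetyl metabolite were quantified by GC with a nitrogen-phosphorus detector after alkaline extraction with an internal standard. The assay was linear 1–10 µg/mL. Values are mean ± SEM.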

Rattus norvegicus [25] = assay: Plasma concentration in rat 2 hr after administration at a dose of 25 mg/kg; format: functional, organism-based; parameters: dose 25 mg/kg; outline: as §5
Rattus norvegicus [26] = assay: Plasma concentration in rat 4 hr after administration at a dose of 25 mg/kg; format: functional, organism-based; parameters: dose 25 mg/kg; outline: as §5

Compound: CCN(CC)CCNC(=O)c1cc(C)c(N)c(C)c1
- Resting potential (Canis familiaris [1]): -81 mV
- Na+ inactivation (Canis lupus familiaris [2]): -7%
- Resting potential (Canis familiaris [3]): -12%
- APD95 (Canis familiaris [4]): 426 ms
- Na+ inactivation (Canis lupus familiaris [5]): 0.91
- Vmax (Canis familiaris [6]): -38%
- APD70 (Canis familiaris [7]): -37%
- ERP (Canis familiaris [8]): 351 ms
- Ouabain dose (Canis familiaris [9]): 69 µg/kg
- Vmax (Canis familiaris [10]): 387 V s-1
- Amplitude (Canis familiaris [11]): 131 mV
- Na+ inactivation (Canis lupus familiaris [12]): 0.99
- Amplitude (Canis familiaris [13]): -11%
- APD95 (Canis familiaris [14]): -17%
- Conversion dose (Canis familiaris [15]): 14.3 mg/kg
- ERP (Canis familiaris [16]): -18%
- APD70 (Canis familiaris [17]): 363 ms
- APD95 (Canis familiaris [18]): 353 ms
- APD70 (Canis familiaris [19]): 227 ms
- Resting potential (Canis familiaris [20]): -92 mV
- Amplitude (Canis familiaris [21]): 117 mV
- ERP (Canis familiaris [22]): 282 ms
- Vmax (Canis familiaris [23]): 632 V s-1

Compound: CCN(CC)CCNC(=O)c1ccc(N)cc1 [PROCAINAMIDE]
- Resting potential (Canis familiaris [1]): -91 mV
- Resting potential (Canis familiaris [3]): -2%
- APD95 (Canis familiaris [4]): 347 ms
- Na+ inactivation (Canis lupus familiaris [5]): 0.96
- Na+ inactivation change (Canis lupus familiaris [5]): -3%
- Vmax (Canis familiaris [6]): -31%
- APD70 (Canis familiaris [7]): 1%
- Plasma concentration (Rattus norvegicus [24]): 2.29 µg/mL
- ERP (Canis familiaris [8]): 308 ms
- Ouabain dose (Canis familiaris [9]): 68 µg/kg
- Vmax (Canis familiaris [10]): 345 V s-1
- Amplitude (Canis familiaris [11]): 127 mV
- Na+ inactivation (Canis lupus familiaris [12]): 1
- Amplitude (Canis familiaris [13]): -7%
- APD95 (Canis familiaris [14]): 5%
- Plasma concentration (Rattus norvegicus [25]): 0.36 µg/mL
- Plasma concentration (Rattus norvegicus [26]): 2.3 µg/mL
- Conversion dose (Canis familiaris [15]): 19 mg/kg
- ERP (Canis familiaris [16]): 6%
- APD70 (Canis familiaris [17]): 285 ms
- APD95 (Canis familiaris [18]): 361 ms
- APD70 (Canis familiaris [19]): 284 ms
- Resting potential (Canis familiaris [20]): -93 mV
- Amplitude (Canis familiaris [21]): 119 mV
- ERP (Canis familiaris [22]): 321 ms
- Vmax (Canis familiaris [23]): 501 V s-1

Compound: CCN(CC)CCNC(=O)c1ccc(N)c(C)c1
- Resting potential (Canis familiaris [1]): -85 mV
- Na+ inactivation (Canis lupus familiaris [2]): -9%
- Resting potential (Canis familiaris [3]): -4%
- APD95 (Canis familiaris [4]): 363 ms
- Na+ inactivation (Canis lupus familiaris [5]): 0.88
- Vmax (Canis familiaris [6]): -39%
- APD70 (Canis familiaris [7]): -16%
- ERP (Canis familiaris [8]): 303 ms
- Ouabain dose (Canis familiaris [9]): 65 µg/kg
- Vmax (Canis familiaris [10]): 282 V s-1
- Amplitude (Canis familiaris [11]): 129 mV
- Na+ inactivation (Canis lupus familiaris [12]): 0.96
- Amplitude (Canis familiaris [13]): -12%
- APD95 (Canis familiaris [14]): -7%
- Conversion dose (Canis familiaris [15]): 18.3 mg/kg
- ERP (Canis familiaris [16]): -6%
- APD70 (Canis familiaris [17]): 292 ms
- APD95 (Canis familiaris [18]): 336 ms
- APD70 (Canis familiaris [19]): 244 ms
- Resting potential (Canis familiaris [20]): -89 mV
- Amplitude (Canis familiaris [21]): 114 mV
- ERP (Canis familiaris [22]): 283 ms
- Vmax (Canis familiaris [23]): 462 V s-1
